According to article PMC4134498 (British Journal of Cancer, 2014):

Legend:
advanced solid tumours = assay: Preliminary efficacy: best objective response, RECIST v1.0; type: in vivo, patients
In short: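 Patients with advanced solid tumours took oral PARP inhibitor capsules bid, 50–400 mg, on days 1–7 (intermittent) or days 1–28 (continuous) of 28-day cycles, plus liposomal anthracycline 40 mg m−2 on day 1, for up to 6 combination cycles. Site investigators scored objective response by RECIST v1.0. Analyses ran by tumour type and gBRCA status, and for ovarian cancer by platinum sensitivity (progression-free interval ⩾6 months), retrospectively.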

[1] = tested on: platinum-sensitive, relapsed, high-grade serous ovarian cancer; conditions: olaparib maintenance, ref Ledermann et al, 2012, cited from earlier work
[2] = continuous dosing, ref Mateo et al, 2013; cited from earlier work
[3] = ovarian cancer patients, all cohorts + PLD 40 mg m^−2, Total (n=26)
[4] = ovarian cancer patients, olaparib 50 mg bid 7 day + PLD 40 mg m^−2 (n=3)
[5] = ovarian cancer patients, olaparib 100 mg bid 7 day + PLD 40 mg m^−2 (n=2)
[6] = ovarian cancer patients, olaparib 100 mg bid 28 day + PLD 40 mg m^−2 (n=2)
[7] = ovarian cancer patients, olaparib 200 mg bid 7 day + PLD 40 mg m^−2 (n=2)
[8] = ovarian cancer patients, olaparib 200 mg bid 28 day + PLD 40 mg m^−2 (n=3)
[9] = ovarian cancer patients, olaparib 400 mg bid 7 day + PLD 40 mg m^−2 (n=8)
[10] = ovarian cancer patients, olaparib 400 mg bid 28 day + PLD 40 mg m^−2 (n=8)
[11] = overall population, all cohorts + PLD 40 mg m^−2, Total (n=42)
[12] = overall population, olaparib 50 mg bid 7 day + PLD 40 mg m^−2 (n=3)
[13] = overall population, olaparib 100 mg bid 7 day + PLD 40 mg m^−2 (n=3)
[14] = overall population, olaparib 100 mg bid 28 day + PLD 40 mg m^−2 (n=4)
[15] = overall population, olaparib 200 mg bid 7 day + PLD 40 mg m^−2 (n=3)
[16] = overall population, olaparib 200 mg bid 28 day + PLD 40 mg m^−2 (n=7)
[17] = overall population, olaparib 400 mg bid 7 day + PLD 40 mg m^−2 (n=12)
[18] = overall population, olaparib 400 mg bid 28 day + PLD 40 mg m^−2 (n=12)

O=C(c1cc(Cc2n[nH]c(=O)c3ccccc23)ccc1F)N1CCN(C(=O)C2CC2)CC1 [olaparib]
patients with antitumour activity (advanced solid tumours; continuous olaparib schedule + PLD): 7 out of 23
patients with antitumour activity (advanced solid tumours; intermittent olaparib schedule + PLD): 7 out of 21
ORR, platinum-resistant ovarian patients with a gBRCA mutation (advanced solid tumours; olaparib + PLD): 50%
ORR, platinum-sensitive ovarian patients with a gBRCA mutation (advanced solid tumours; olaparib + PLD): 67%
ORR, platinum-sensitive ovarian patients with wild type or unknown gBRCA mutation status (advanced solid tumours; olaparib + PLD): 100%
objective responses, evaluable patients with breast cancer (advanced solid tumours; olaparib + PLD): 8%
response rate, platinum-resistant ovarian patients (advanced solid tumours; olaparib + PLD): 25%
response rate, platinum-sensitive ovarian patients (advanced solid tumours; olaparib + PLD): 71%
ORR, ovarian cancer subgroup (advanced solid tumours; olaparib + PLD, 13 out of 26): 50%
ORR, overall population (advanced solid tumours; olaparib + PLD, 14 out of 42): 33%
Ovarian cancer patients with a complete or partial objective response (advanced solid tumours; olaparib + PLD, Platinum resistant, gBRCA Unknown): 0/6
Ovarian cancer patients with a complete or partial objective response (advanced solid tumours; olaparib + PLD, Platinum resistant, gBRCAm): 3/6
Ovarian cancer patients with a complete or partial objective response (advanced solid tumours; olaparib + PLD, Platinum sensitive, gBRCA Unknown): 1/1
Ovarian cancer patients with a complete or partial objective response (advanced solid tumours; olaparib + PLD, Platinum sensitive, gBRCAm): 8/12
Ovarian cancer patients with a complete or partial objective response (advanced solid tumours; olaparib + PLD, Platinum sensitive, gBRCAwt): 1/1
response, gBRCA-mutated patients in the ovarian subgroup (advanced solid tumours; olaparib + PLD, eleven patients): 61%
partial response (PR), evaluable patients (advanced solid tumours; olaparib + PLD, overall, 11 patients): 26%
complete response (CR), evaluable patients (advanced solid tumours; olaparib + PLD, overall, three patients): 7%
Best objective response: Complete response, patients (advanced solid tumours; [3]): 3 (12) n (%)
Best objective response: Partial response, patients (advanced solid tumours; [3]): 10 (38) n (%)
Best objective response: Progressive disease, patients (advanced solid tumours; [3]): 5 (19) n (%)
Best objective response: Stable disease, patients (advanced solid tumours; [3]): 8 (31) n (%)
Best objective response: Complete response, patients (advanced solid tumours; [4]): 1 n
Best objective response: Partial response, patients (advanced solid tumours; [4]): 1 n
Best objective response: Progressive disease, patients (advanced solid tumours; [4]): 0 n
Best objective response: Stable disease, patients (advanced solid tumours; [4]): 1 n
Best objective response: Complete response, patients (advanced solid tumours; [5]): 0 n
Best objective response: Partial response, patients (advanced solid tumours; [5]): 1 n
Best objective response: Progressive disease, patients (advanced solid tumours; [5]): 1 n
Best objective response: Stable disease, patients (advanced solid tumours; [5]): 0 n
Best objective response: Complete response, patients (advanced solid tumours; [6]): 0 n
Best objective response: Partial response, patients (advanced solid tumours; [6]): 0 n
Best objective response: Progressive disease, patients (advanced solid tumours; [6]): 1 n
Best objective response: Stable disease, patients (advanced solid tumours; [6]): 0 n
Best objective response: Complete response, patients (advanced solid tumours; [7]): 0 n
Best objective response: Partial response, patients (advanced solid tumours; [7]): 1 n
Best objective response: Progressive disease, patients (advanced solid tumours; [7]): 0 n
Best objective response: Stable disease, patients (advanced solid tumours; [7]): 1 n
Best objective response: Complete response, patients (advanced solid tumours; [8]): 0 n
Best objective response: Partial response, patients (advanced solid tumours; [8]): 1 n
Best objective response: Progressive disease, patients (advanced solid tumours; [8]): 0 n
Best objective response: Stable disease, patients (advanced solid tumours; [8]): 1 n
Best objective response: Complete response, patients (advanced solid tumours; [9]): 1 n
Best objective response: Partial response, patients (advanced solid tumours; [9]): 2 n
Best objective response: Progressive disease, patients (advanced solid tumours; [9]): 1 n
Best objective response: Stable disease, patients (advanced solid tumours; [9]): 4 n
Best objective response: Complete response, patients (advanced solid tumours; [10]): 1 n
Best objective response: Partial response, patients (advanced solid tumours; [10]): 4 n
Best objective response: Progressive disease, patients (advanced solid tumours; [10]): 2 n
Best objective response: Stable disease, patients (advanced solid tumours; [10]): 1 n
Best objective response: Complete response, patients (advanced solid tumours; [11]): 3 (7) n (%)
Best objective response: Not evaluable/unknown, patients (advanced solid tumours; [11]): 2 (5) n (%)
Best objective response: Partial response, patients (advanced solid tumours; [11]): 11 (26) n (%)
Best objective response: Progressive disease, patients (advanced solid tumours; [11]): 13 (31) n (%)
Best objective response: Stable disease, patients (advanced solid tumours; [11]): 13 (31) n (%)
Best objective response: Complete response, patients (advanced solid tumours; [12]): 1 n
Best objective response: Not evaluable/unknown, patients (advanced solid tumours; [12]): 0 n
Best objective response: Partial response, patients (advanced solid tumours; [12]): 1 n
Best objective response: Progressive disease, patients (advanced solid tumours; [12]): 0 n
Best objective response: Stable disease, patients (advanced solid tumours; [12]): 1 n
Best objective response: Complete response, patients (advanced solid tumours; [13]): 0 n
Best objective response: Not evaluable/unknown, patients (advanced solid tumours; [13]): 0 n
Best objective response: Partial response, patients (advanced solid tumours; [13]): 1 n
Best objective response: Progressive disease, patients (advanced solid tumours; [13]): 1 n
Best objective response: Stable disease, patients (advanced solid tumours; [13]): 1 n
Best objective response: Complete response, patients (advanced solid tumours; [14]): 0 n
Best objective response: Not evaluable/unknown, patients (advanced solid tumours; [14]): 0 n
Best objective response: Partial response, patients (advanced solid tumours; [14]): 0 n
Best objective response: Progressive disease, patients (advanced solid tumours; [14]): 2 n
Best objective response: Stable disease, patients (advanced solid tumours; [14]): 1 n
Best objective response: Complete response, patients (advanced solid tumours; [15]): 0 n
Best objective response: Not evaluable/unknown, patients (advanced solid tumours; [15]): 0 n
Best objective response: Partial response, patients (advanced solid tumours; [15]): 1 n
Best objective response: Progressive disease, patients (advanced solid tumours; [15]): 1 n
Best objective response: Stable disease, patients (advanced solid tumours; [15]): 1 n
Best objective response: Complete response, patients (advanced solid tumours; [16]): 0 n
Best objective response: Not evaluable/unknown, patients (advanced solid tumours; [16]): 1 n
Best objective response: Partial response, patients (advanced solid tumours; [16]): 1 n
Best objective response: Progressive disease, patients (advanced solid tumours; [16]): 2 n
Best objective response: Stable disease, patients (advanced solid tumours; [16]): 2 n
Best objective response: Complete response, patients (advanced solid tumours; [17]): 1 n
Best objective response: Not evaluable/unknown, patients (advanced solid tumours; [17]): 1 n
Best objective response: Partial response, patients (advanced solid tumours; [17]): 2 n
Best objective response: Progressive disease, patients (advanced solid tumours; [17]): 3 n
Best objective response: Stable disease, patients (advanced solid tumours; [17]): 5 n
Best objective response: Complete response, patients (advanced solid tumours; [18]): 1 n
Best objective response: Not evaluable/unknown, patients (advanced solid tumours; [18]): 0 n
Best objective response: Partial response, patients (advanced solid tumours; [18]): 5 n
Best objective response: Progressive disease, patients (advanced solid tumours; [18]): 4 n
Best objective response: Stable disease, patients (advanced solid tumours; [18]): 2 n
PFS hazard ratio vs placebo ([1]; 95% CI, 0.25–0.49, P<0.00001): 0.35
median PFS [1]: 8.4 months
recommended dose of the olaparib tablet formulation [2]: 300 mg bid
